As a reminder, the EC50 is the concentration giving half of the maximal effect. As a reminder, the CC50 is the concentration that lowers cell viability or growth by half. Lower therefore signals greater toxicity to the cells. Usually IC50 stands for the concentration that inhibits the measured activity by half. Read a high IC50 as weaker potency.

The values that follow come from ChEMBL document CHEMBL5252642, “Design and synthesis of naturally-inspired SARS-CoV-2 inhibitors” (RSC Med Chem, 2023).

The source made the active and inactive calls. The calls are words filed in the database; no cut-off is given here. Bounds are passed on as bounds.

One data set has as its system SARS-CoV-2. Briefly: Antiviral activity against SARS-CoV-2 BetaCoV/France/IDF0372/2020 infected human A549-ACE2 cells assessed as inhibition of viral replication by qRT-PCR analysis. It is filed as functional, organism-based. To be noted: Severe acute respiratory syndrome coronavirus 2, BetaCoV/France/IDF0372/2020, A549-ACE2. Background: In qPCR the cycle at which signal appears reflects the starting amount.

Data set [1] is described as follows: Cytotoxicity against human A549-ACE2 cells. It is filed as toxicity, cell-based. The essentials: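 A549-ACE2 cells (2,000/well) were exposed to compounds for 72 h. Viability was read as CellTiter-Glo luminescence. Controls were 0.5% DMSO and 10 µM camptothecin. Values come from triplicate dose-response curves.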
A short description of data set [2]: (§1) Inhibition of SARS-CoV-2 N-terminus His tagged nsp10/nsp16 complex expressed in Escherichia coli using [3H]SAM as substrate by scintillation proximity assay. Details: species or system Severe acute respiratory syndrome coronavirus 2. The essentials: (§2)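 Compounds were serially titrated from 8 µM to 2 mM DMSO stocks, giving 5% DMSO final. They were preincubated 2 h at 23 °C with 125 nM nsp10–nsp16 (8:1) in 50 mM Tris-HCl pH 7.5, 1.5 mM MgCl2, 1 mM TCEP and 0.01% Triton X-100. Then 0.8 µM RNA and 2 µM SAM (30% 3H-SAM) were added for 30 min at 23 °C. Radioactivity was read. Tests were in triplicate, with curves constrained to 0–100.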
On the technique in general: In a scintillation proximity assay essentially only radioactivity close to the scintillant gives light.

For data set [3], the target named is Replicase polyprotein 1ab (Severe acute respiratory syndrome coronavirus 2, UniProt P0DTD1). Briefly: (§3) Inhibition of SARS-CoV-2 nsp14 guanine-N7-methyltransferase activity. The essentials:
(§4)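 Compounds were serially titrated from 8 µM to 2 mM DMSO stocks, giving 5% DMSO final. They were preincubated 2 h at 23 °C with 1.5 nM nsp14 in 20 mM Tris-HCl pH 7.5, 0.25 mM MgCl2, 1 mM TCEP and 0.01% Triton X-100. Then 50 nM RNA and 0.25 µM 3H-SAM were added for 20 min. Radioactivity was read. Tests were in triplicate, with SAH as positive control and curves constrained to 0–100.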

Data set [4] concerns Severe acute respiratory syndrome coronavirus 2. The data set is described as §1. In outline:
as §2

The target in data set [5] is Replicase polyprotein 1ab (Severe acute respiratory syndrome coronavirus 2) (UniProt P0DTD1). The description is as §3. In outline:
as §4

With `Cc1ccc(S(=O)(=O)N2C[C@@]34CN(CCc5c[nH]c6ccccc56)C[C@@H](O3)[C@@H]3[C@H]4[C@@]2(C(C)C)CC[C@@H]3O)cc1`, in the data set on SARS-CoV-2, the EC50 turned out to be 8.3 µM. The compound further yielded a half-maximal cytotoxic concentration (CC50) in data set [1] of 13 µM.

Turning to `Cc1ccc(S(=O)(=O)N2C[C@@]34CN(Cc5ccccc5)C[C@@H](O3)[C@H]3[C@@H](Oc5ncccn5)CC[C@]2(C(C)C)[C@H]34)cc1`, the EC50 with SARS-CoV-2 worked out at 6.2 µM. In data set [1], this compound had a CC50 of 6.3 µM.

Regarding `COc1cc(CN2C[C@H]3O[C@]4(C2)CN(S(=O)(=O)c2ccc(C)cc2)[C@]2(C(C)C)CC[C@H](O)[C@H]3[C@H]42)cc(OC)c1`, in the data set with SARS-CoV-2, the EC50 is 5.6 µM. Further, it took 13 µM to reach half-maximal cytotoxicity in data set [1] (CC50).

Take `Cc1ccc(S(=O)(=O)N2C[C@@]34CN(Cc5ccccc5)C[C@@H](O3)[C@H]3C(=O)C=C[C@]2(C(C)C)[C@H]34)cc1`: the EC50 in the data set with SARS-CoV-2 was 16 µM. In addition, the CC50 in data set [1] was determined as 14 µM.

For `COc1ccc(CCN2C[C@H]3O[C@]4(C2)CN(S(=O)(=O)c2ccc(C)cc2)[C@]2(C(C)C)C=C[C@H](Oc5ncccn5)[C@H]3[C@H]42)cc1`, the EC50 in the data set with SARS-CoV-2 is above 50 µM.

For the compound `CNC(=O)N1C[C@H]2O[C@]3(C1)CN(S(=O)(=O)c1ccc(C)cc1)[C@]1(C(C)C)CC[C@H](O)[C@H]2[C@H]31`, the EC50 with SARS-CoV-2 is above 50 µM. The CC50 in data set [1] is above 50 µM.

As to `Cc1ccc(S(=O)(=O)N2C[C@@]34CN(Cc5nc6ccccc6s5)C[C@@H](O3)[C@H]3C(=O)CC[C@]2(C(C)C)[C@H]34)cc1`, the 50% effective concentration (EC50) in the data set with SARS-CoV-2 is 5.3 µM. This compound also displayed a CC50 in data set [1] of 37 µM.

As to `Cc1ccc(S(=O)(=O)N2C[C@@]34CN(C)C[C@@H](O3)[C@H]3C(=O)CC[C@]2(C(C)C)[C@H]34)cc1`, the EC50 with SARS-CoV-2 was above 50 µM. The compound also displayed a CC50 in data set [1] above 50 µM.

As to `Cc1ccc(S(=O)(=O)N2C[C@@]34CN(C)C[C@@H](O3)[C@H]3[C@@H](Oc5ncccn5)CC[C@]2(C(C)C)[C@H]34)cc1`, the EC50 in the data set with SARS-CoV-2 is 20 µM. This compound also showed a CC50 in data set [1] of 17 µM.

As for `Cc1ccc(S(=O)(=O)N2C[C@@]34CN(Cc5ccccc5)C[C@@H](O3)[C@@H]3[C@H]4[C@@]2(C(C)C)C=C[C@@H]3O)cc1`, the EC50 with SARS-CoV-2 came out at 17 µM. The same compound yielded a CC50 in data set [1] above 50 µM.

In the case of `Nc1ncnc2c1ncn2[C@@H]1O[C@H](CSCC[C@H](N)C(=O)O)[C@@H](O)[C@H]1O` [S-ADENOSYLHOMOCYSTEINE], the IC50 in data set [2] is 3.9 µM; in data set [3], 0.22 µM.

With `Cc1ccc(S(=O)(=O)N2C[C@@]34CN(Cc5ccccc5)C[C@@H](O3)[C@H]3C(=O)CC[C@]2(C(C)C)[C@H]34)cc1`, the EC50 in the data set with SARS-CoV-2 came out at 8.4 µM. Moreover, the midpoint of cytotoxicity in data set [1], the CC50, lay at 5.8 µM.

As to `Cc1ccc(S(=O)(=O)N2C[C@@]34CN(C(=O)c5ccc(N)cn5)C[C@@H](O3)[C@@H]3[C@H]4[C@@]2(C(C)C)CC[C@@H]3O)cc1`, the EC50 in the data set with SARS-CoV-2 was 37 µM. In data set [1], this compound returned a CC50 above 50 µM.

As for `COc1ccc(CCN2C[C@H]3O[C@]4(C2)CN(S(=O)(=O)c2ccc(C)cc2)[C@]2(C(C)C)C=C[C@H](O)[C@H]3[C@H]42)cc1`, the EC50 in the data set on SARS-CoV-2 is 3.7 µM. Moreover, the inhibition entry in data set [4] and in data set [5] was “inactive” each time. Moreover, the midpoint of cytotoxicity in data set [1], the CC50, lay at 12 µM.

Turning to `Cc1ccc(S(=O)(=O)N2C[C@@]34CN(C(=O)c5cccs5)C[C@@H](O3)[C@H]3[C@@H](Oc5cc(C)nc(N)n5)CC[C@]2(C(C)C)[C@H]34)cc1`, the EC50 in the data set on SARS-CoV-2 was above 50 µM. Also, the CC50 in data set [1] was above 50 µM.

On to `COCn1ccc(N2C[C@H]3O[C@]4(C2)CN(S(=O)(=O)c2ccc(C)cc2)[C@]2(C(C)C)CC[C@H](O)[C@H]3[C@H]42)nc1=O`, for which the EC50 in the data set on SARS-CoV-2 is above 17 µM. The same compound returned a CC50 in data set [1] above 50 µM.

On to `COc1cc(CN2C[C@H]3O[C@]4(C2)CN(S(=O)(=O)c2ccc(C)cc2)[C@]2(C(C)C)CC[C@H](OCCCN(C)C)[C@H]3[C@H]42)cc(OC)c1`, for which the EC50 in the data set on SARS-CoV-2 was 1.4 µM. Also, the inhibition entry in data set [4] was “inactive”. In data set [1], this compound yielded a cytotoxic concentration (CC50) of 7.7 µM. The compound also displayed an IC50 in data set [3] above 100 µM.

For the compound `Cc1ccc(S(=O)(=O)N2C[C@@]34CNC[C@@H](O3)[C@H]3C(=O)CC[C@]2(C(C)C)[C@H]34)cc1`, the EC50 in the data set on SARS-CoV-2 is above 50 µM. The same compound had a CC50 in data set [1] above 50 µM.

For the compound `Cc1ccc(S(=O)(=O)N2C[C@@]34CN(C(=O)c5cccs5)C[C@@H](O3)[C@@H]3[C@H]4[C@@]2(C(C)C)CC[C@@H]3O)cc1`, the 50% effective concentration (EC50) with SARS-CoV-2 worked out at 16 µM. The compound further had a CC50 in data set [1] above 50 µM.

Consider `COc1ccc(CCN2C[C@H]3O[C@]4(C2)CN(S(=O)(=O)c2ccc(C)cc2)[C@]2(C(C)C)C=CC(=O)[C@H]3[C@H]42)cc1`, for which the EC50 in the data set on SARS-CoV-2 is 13 µM. For the same compound, in data set [1], half-maximal cytotoxicity (CC50) was put at 6.6 µM.

Turning to `Cc1ccc(S(=O)(=O)N2C[C@@]34CN(C(=O)c5ccc(F)cc5N)C[C@@H](O3)[C@@H]3[C@H]4[C@@]2(C(C)C)CC[C@@H]3O)cc1`, the EC50 in the data set on SARS-CoV-2 came to 14 µM. The same compound gave a CC50 in data set [1] of 20 µM.

For the compound `Cc1ccc(S(=O)(=O)N2C[C@@]34CN(C(=O)C5CC5)C[C@@H](O3)[C@H]3[C@@H](Oc5ncccn5)CC[C@]2(C(C)C)[C@H]34)cc1`, in the data set with SARS-CoV-2, the EC50 is above 40 µM. In data set [1], this compound gave a half-maximal cytotoxic concentration (CC50) above 50 µM.

`Cc1ccc(S(=O)(=O)N2C[C@@]34CN(Cc5nc6ccccc6s5)C[C@@H](O3)[C@@H]3[C@H]4[C@@]2(C(C)C)CC[C@@H]3O)cc1`: the EC50 in the data set with SARS-CoV-2 came to 6.6 µM. This compound also came in with a CC50 in data set [1] of 12 µM.
